Our source for the inhibition, Activity and IC50 values is ChEMBL document CHEMBL2407061, “Medicinal chemistry of dihydropyran-based medium ring macrolides related to aspergillides: selective inhibition of PI3Kα” (J Med Chem, 2013).

Assay [1] deals with Phosphatidylinositol 4,5-bisphosphate 3-kinase catalytic subunit alpha isoform (Homo sapiens) (UniProt P42336). As to the kind of experiment: Inhibition of PI3K p110 alpha in human HL60 cells assessed as inhibition of AKT phosphorylation at AKT S473 by Western blotting analysis. It counts as cell-based. The conditions noted are these: HL-60. The method in brief: (§1)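 Treated and untreated HL-60 cells spun at 400g at 4°C, washed in PBS and lysed in RIPA buffer for whole-cell lysate. 60 µg protein per lane run on SDS-PAGE and probed with primary antibodies. ECL chemiluminescence detection, with β-actin as the loading control.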

For assay [2], the system named is HL-60. Kind of assay: Induction of apoptosis in human HL60 cells assessed as change in nuclear morphology at 5 to 20 uM after 6 hrs by Hoechst 33258 staining-based inverted fluorescence analysis. Format: functional, cell-based. The method in brief:
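HL-60 cells exposed for 6 h. Spun at 400 g, washed twice in PBS, stained 30 min at room temperature under subdued light with Hoechst 33258 (10 µg/ml in citrate/phosphate buffer with 0.05% Tween 20). Mounted in PBS:glycerol 1:1 and viewed by UV-excitation fluorescence microscopy for nuclear changes and apoptotic bodies.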

The nature of assay [3]: Cytotoxicity against human FR2 cells after 48 hrs by MTT assay. It counts as cell-based. The conditions noted are these: FR2, 48 h. An outline of the steps: (§2)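 15000 cells per well in 200µl medium, exposed to a range of concentrations for 48 h (compounds in DMSO, diluted in complete medium). MTT (20µl of 2.5 mg/ml) added for 2 h at 37°C, formazan dissolved in DMSO, OD read at 570 nm. Viability = OD test/OD control ×100. IC50 taken from the concentration–survival curve after blank subtraction.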
Background: Tetrazolium dyes change colour on reduction, which living cells bring about.

Assay [4] deals with HL-60. Kind of assay: Induction of apoptosis in human HL60 cells assessed as late apoptotic cells at 10 uM after 6 hrs by Annexine V/propidium iodide staining-based FACS flow cytometry analysis (reference value: 2%). It counts as functional.
The test system of assay [5] is HL-60. As to the kind of experiment: Induction of apoptosis in human HL60 cells assessed as blebbing and shrinkage of cells at 5 to 20 uM after 6 hrs by phase contrast microscopy.
Assay [6] concerns HL-60. As to the kind of experiment: Inhibition of human ERK 1/2 expression in human HL60 cells by Western blotting analysis. It counts as functional, cell-based. An outline of the steps:
as §1
Background: A western blot detects proteins with antibodies after separation by electrophoresis.

The test system of the next assay is A-375. As to the kind of experiment: Antiproliferative activtiy against human A375 cells assessed as growth inhibition after 48 hrs by MTT assay. Format: functional, cell-based. The conditions noted are these: A-375, 48 h. An outline of the steps: as §2
Assay [7] deals with HL-60. Kind of assay: Induction of apoptosis in human HL60 cells assessed as mitochondrial membrane potential loss after 6 hrs by RH 123 staining-based flow cytometer analysis. Format: functional, cell-based. The method in brief:
(§3)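 1×10^6 HL-60 cells in 12-well plates, exposed to 5, 10 or 20 µM for 6 h. Rhodamine 123 added 30 min before the end. Cells collected at 400 g, washed once in PBS, and fluorescence read in the FL-1 channel of a flow cytometer.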
On the technique in general: In flow cytometry, cells or beads pass a laser one at a time.

The subject of assay [8] is HL-60. Kind of assay: Cell cycle arrest in human HL60 cells assessed as accumulation at G0/G1 phase at 10 uM after 6 hrs using by propidium iodide staining by FACS analysis (reference value: 6%). It counts as functional.
Assay [9] deals with Phosphatidylinositol 4,5-bisphosphate 3-kinase catalytic subunit alpha isoform (Homo sapiens) (UniProt P42336). Kind of assay: Inhibition of PI3K p110 alpha in human HL60 cells assessed as PARP 1 clevage by Western blotting analysis. It counts as cell-based. Particulars: HL-60. The method in brief:
as §1

Assay [10] concerns HL-60. As to the kind of experiment: Antiproliferative activtiy against human HL60 cells assessed as growth inhibition after 48 hrs by MTT assay. It counts as functional, cell-based. Particulars: HL-60, 48 h. The method in brief:
as §2

In assay [11] the target is Phosphatidylinositol 4,5-bisphosphate 3-kinase catalytic subunit alpha isoform (Homo sapiens) (UniProt P42336). As to the kind of experiment: Inhibition of PI3K p110 alpha in human HL60 cells by Western blotting analysis. It counts as cell-based. The conditions noted are these: HL-60. The method in brief: as §1
Assay [12] has the same target. Kind of assay: Inhibition of PI3K p110 alpha in human HL60 cells assessed as caspase 3 clevage by Western blotting analysis. Particulars: HL-60. It counts as cell-based. An outline of the steps: as §1
For assay [13] the target is unchanged. As to the kind of experiment: Inhibition of PI3K p110 alpha in human HL60 cells assessed as inhibition of GSK3 beta phosphorylation by Western blotting analysis. It counts as cell-based. The conditions noted are these: HL-60. The method in brief:
as §1

The subject of assay [14] is HL-60. Kind of assay: Cell cycle arrest in human HL60 cells assessed as accumulation at G0/G1 phase at 5 uM after 6 hrs using by propidium iodide staining by FACS analysis (reference value: 6%). It counts as functional.
Assay [15] deals with HL-60. Kind of assay: Induction of apoptosis in human HL60 cells assessed as mitochondrial membrane potential loss at 20 uM after 6 hrs by RH 123 staining-based flow cytometer analysis (reference value: 6%). It counts as functional. The method in brief:
as §3

Assay [16] has as its system HL-60. As to the kind of experiment: Induction of apoptosis in human HL60 cells assessed as mitochondrial membrane potential loss at 10 uM after 6 hrs by RH 123 staining-based flow cytometer analysis (reference value: 6%). It counts as functional. An outline of the steps: as §3
In the next assay the test system is PC-3. Kind of assay: Antiproliferative activtiy against human PC3 cells assessed as growth inhibition after 48 hrs by MTT assay. It counts as functional, cell-based. Particulars: PC-3, 48 h. The method in brief:
as §2

For assay [17], the system named is HL-60. As to the kind of experiment: Induction of apoptosis in human HL60 cells assessed as decrease in expression of cytochrome c in mitochondrial fraction after 6 hrs by Western blot analysis. Format: functional, cell-based. An outline of the steps: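 4×10^6 HL-60 cells treated for 6 h. Cytosolic fraction from a 2 min digitonin lysis then 12000g spin; mitochondrial fraction lysed in RIPA. Cytochrome c detected by western blot, with COX IV as the mitochondrial loading control and β-actin as the cytosolic loading control.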

Assay [18] concerns HL-60. Kind of assay: Induction of apoptosis in human HL60 cells assessed as early apoptotic cells at 20 uM after 6 hrs by Annexine V/propidium iodide staining-based FACS flow cytometry analysis (reference value: 4%). It counts as functional.
Assay [19] deals with HL-60. Kind of assay: Induction of apoptosis in human HL60 cells assessed as early apoptotic cells at 5 uM after 6 hrs by Annexine V/propidium iodide staining-based FACS flow cytometry analysis (reference value: 4%). It counts as functional.
The target in assay [20] is Phosphatidylinositol 4,5-bisphosphate 3-kinase catalytic subunit alpha isoform (Homo sapiens) (UniProt P42336). Kind of assay: Inhibition of PI3K p110 alpha in human HL60 cells assessed as inhibition of mTOR phosphorylation by Western blotting analysis. Particulars: HL-60. It counts as cell-based. An outline of the steps:
as §1

In assay [21] the test system is HL-60. As to the kind of experiment: Induction of apoptosis in human HL60 cells assessed as mitochondrial membrane potential loss at 5 uM after 6 hrs by RH 123 staining-based flow cytometer analysis (reference value: 6%). Format: functional. The method in brief: as §3
The subject of assay [22] is HL-60. As to the kind of experiment: Induction of apoptosis in human HL60 cells assessed as change in cell morphology after 6 hrs.
Assay [23] deals with HL-60. Kind of assay: Induction of apoptosis in human HL60 cells assessed as late apoptotic cells at 5 uM after 6 hrs by Annexine V/propidium iodide staining-based FACS flow cytometry analysis (reference value: 2%). It counts as functional.
Assay [24] concerns HL-60. As to the kind of experiment: Cell cycle arrest in human HL60 cells assessed as accumulation at G0/G1 phase at 20 uM after 6 hrs using by propidium iodide staining by FACS analysis (reference value: 6%). Format: functional.
For assay [25], the system named is HL-60. Kind of assay: Induction of apoptosis in human HL60 cells assessed as early apoptotic cells at 10 uM after 6 hrs by Annexine V/propidium iodide staining-based FACS flow cytometry analysis (reference value: 4%). Format: functional.
The target in assay [26] is Phosphatidylinositol 4,5-bisphosphate 3-kinase catalytic subunit alpha isoform (Homo sapiens) (UniProt P42336). As to the kind of experiment: Inhibition of PI3K p110 alpha in human HL60 cells assessed as effect on total AKT level by Western blotting analysis. Format: cell-based. Particulars: HL-60. An outline of the steps: as §1
For assay [27] the target is unchanged. As to the kind of experiment: Inhibition of PI3K p110 alpha in human HL60 cells assessed as inhibition of AKT phosphorylation at T308 by Western blotting analysis. It counts as cell-based. The conditions noted are these: HL-60. An outline of the steps: as §1
Assay [28] has as its system HL-60. As to the kind of experiment: Induction of apoptosis in human HL60 cells assessed as late apoptotic cells at 20 uM after 6 hrs by Annexine V/propidium iodide staining-based FACS flow cytometry analysis (reference value: 2%). Format: functional.

SMILES strings stand for the structures. Active and inactive are the calls of the source. The rule behind the calls is not given here.

Chain of Phosphatidylinositol 4,5-bisphosphate 3-kinase catalytic subunit alpha isoform (Homo sapiens) (P42336 whole entry, canonical isoform): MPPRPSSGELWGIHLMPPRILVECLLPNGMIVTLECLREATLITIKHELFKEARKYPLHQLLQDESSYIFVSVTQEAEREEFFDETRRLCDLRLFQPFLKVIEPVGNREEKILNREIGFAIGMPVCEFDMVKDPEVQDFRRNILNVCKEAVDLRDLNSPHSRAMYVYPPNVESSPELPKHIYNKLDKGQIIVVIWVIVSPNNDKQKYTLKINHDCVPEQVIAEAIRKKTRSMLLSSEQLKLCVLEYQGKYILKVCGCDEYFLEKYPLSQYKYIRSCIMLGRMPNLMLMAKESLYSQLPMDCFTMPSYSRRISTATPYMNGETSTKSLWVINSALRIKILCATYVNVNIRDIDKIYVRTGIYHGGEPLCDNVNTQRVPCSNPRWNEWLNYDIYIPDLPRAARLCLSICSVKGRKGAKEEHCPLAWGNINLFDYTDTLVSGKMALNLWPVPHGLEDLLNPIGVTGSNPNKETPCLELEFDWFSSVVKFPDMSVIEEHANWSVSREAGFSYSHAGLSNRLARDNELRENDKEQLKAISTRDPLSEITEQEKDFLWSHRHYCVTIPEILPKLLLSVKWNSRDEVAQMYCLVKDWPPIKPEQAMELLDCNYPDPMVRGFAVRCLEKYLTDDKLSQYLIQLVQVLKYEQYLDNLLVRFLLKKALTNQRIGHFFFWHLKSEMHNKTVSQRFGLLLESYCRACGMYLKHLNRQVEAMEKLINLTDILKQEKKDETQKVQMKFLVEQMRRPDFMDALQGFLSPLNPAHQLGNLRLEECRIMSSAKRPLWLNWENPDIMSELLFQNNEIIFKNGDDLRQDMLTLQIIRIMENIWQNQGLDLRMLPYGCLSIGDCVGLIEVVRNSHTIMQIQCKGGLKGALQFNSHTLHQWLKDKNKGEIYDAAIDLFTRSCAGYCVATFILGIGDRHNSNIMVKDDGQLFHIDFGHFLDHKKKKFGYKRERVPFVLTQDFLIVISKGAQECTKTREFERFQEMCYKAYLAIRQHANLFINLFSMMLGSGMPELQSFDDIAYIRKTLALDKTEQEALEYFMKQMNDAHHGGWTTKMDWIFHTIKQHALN

Consider `CO[C@H]1C=C[C@H]2C/C=C\C[C@H](c3ccc(-c4ccccc4C(F)(F)F)cc3)OC(=O)C[C@@H]1O2`, for which the inhibition entry in [1], in assay [11], in [13], in [20] and in [27] was “Active” each time. Further, the Activity result in the assay with HL-60 [2] is “Dose-dependent effect”; in the assay with HL-60 [4], 4%; in the assay with HL-60 [7], “Dose-dependent effect”; in the assay on HL-60 [8] it was 30%; with HL-60 [14] it was 24%; in the assay with HL-60 [15], 62%. Moreover, the Activity in the assay with HL-60 [16] was 36%; in the assay on HL-60 [18], 37%; in the assay with HL-60 [19], 25%; in the assay on HL-60 [21], 21%; in the assay with HL-60 [22], “Dose-dependent effect”; with HL-60 [23], 3%. The figures for the Activity in the assay on HL-60 [24], in the assay on HL-60 [25] and in the assay with HL-60 [28] were 37%, 32% and 4%, respectively. Further, the IC50 was ≥ 100 µM in assay [3], 9.64 µM in the assay on A-375, 1.1 µM in the assay with HL-60 [10] and 7.36 µM in the assay on PC-3. The outcome with HL-60 [5] and in the assay on HL-60 [17] was Active. For the same compound, the inhibition entry (with HL-60 [6]; in assay [26]) was “inactive” throughout. For the same compound, the inhibition entry in assay [9] and in [12] was “Dose-dependent effect” in each case.

With `O=C1C[C@@H]2O[C@@H](C=C[C@@H]2O)C/C=C\C[C@H](c2ccc3ccccc3c2)O1`, the IC50 in the assay on A-375 came to 50 µM; in the assay with HL-60 [10], 30.9 µM; in the assay on PC-3, 21.5 µM.

As to `O=C1C[C@@H]2O[C@@H](C=C[C@@H]2O)C/C=C\C[C@H](c2ccc(F)cc2)O1`, the IC50 came out at 20.8 µM in the assay with A-375, 40.2 µM in the assay on HL-60 [10] and 35.8 µM in the assay with PC-3.

Regarding `CCO[C@H]1C=C[C@H]2C/C=C\C[C@H](c3ccc(OC)cc3)OC(=O)C[C@@H]1O2`, the IC50 in the assay on A-375 was 62.7 µM; in the assay with HL-60 [10], 69.9 µM; in the assay on PC-3 it was 56 µM.

Turning to `COc1ccc(CO[C@H]2C=C[C@H]3C/C=C\C[C@H](c4ccc5ccccc5c4)OC(=O)C[C@@H]2O3)cc1`, the IC50 with A-375 was > 100 µM; in the assay on HL-60 [10], 10.2 µM; in the assay on PC-3, 45.4 µM.

On to `CCO[C@H]1C=C[C@H]2C/C=C\C[C@H](c3ccc(Cl)cc3)OC(=O)C[C@@H]1O2`, for which the IC50 was determined as 4.9 µM with A-375, 5.7 µM in the assay on HL-60 [10] and 9.16 µM in the assay on PC-3.

As for `CO[C@H]1C=C[C@H]2C/C=C\C[C@H](c3ccc(Br)cc3)OC(=O)C[C@@H]1O2`, the results for the IC50 in the assay on A-375, in the assay with HL-60 [10] and in the assay with PC-3 were 5.45 µM, 10 µM and 15.8 µM, respectively.

`C[C@H]1CCC/C=C/[C@H]2CC[C@H](O)[C@@H](CC(=O)O1)O2`: the IC50 in the assay with HL-60 [10] turned out to be 81.2 µM.

Consider `C[C@H]1CCC/C=C/[C@H]2CC[C@H](O)[C@H](CC(=O)O1)O2`, for which the IC50 in the assay on HL-60 [10] turned out to be 32.8 µM.

On to `COc1ccc(CO[C@H]2C=C[C@H]3C/C=C\C[C@H](c4ccc(F)cc4)OC(=O)C[C@@H]2O3)cc1`, for which the IC50 was found to be 4.76 µM with A-375, 8.83 µM in the assay on HL-60 [10] and 2.23 µM with PC-3.

As to `CCO[C@H]1C=C[C@H]2C/C=C\CC[C@H](C)OC(=O)C[C@@H]1O2`, the IC50 turned out to be 57 µM in the assay with A-375, 69.7 µM in the assay on HL-60 [10] and 78 µM with PC-3.

By IC50 is commonly meant the midpoint of a concentration-inhibition curve.
